{"source": "ChEMBL document CHEMBL1122504", "about": "“Heterocyclic Quinones. 4. A new highly cytotoxic drug: 6,7-bis(1-aziridinyl)-5,8-quinazolinedione” (1983)", "key": {"L1210 [1]": {"tested_on": "L1210", "experiment": "MST of treated animal over control when administered at a dose of 10 mg/kg intraperitoneally on Q01Dx01 treatment schedule in L1210 cell lines", "format": "functional, Mus musculus", "conditions": "route intraperitoneal", "method_in_brief": "(§1)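 L1210 leukaemia: DBA/2 mice inoculated ip with 10^5 cells on day 0, with ip drug in 0.15 M NaCl saline on the stated schedule. The read-out was median survival time in days, with toxicity taken as survivors on day 5. T/C% = treated MST/control MST × 100; >125% is considered significant.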"}, "P388 [2]": {"tested_on": "P388", "experiment": "Number of survivors of P388 lymphocytic leukemia cell line on day 5/ number of treated mice at a dose of 3 ip injection of 10 mg/kg on Q04Dx03 treatment schedule; 10/10", "format": "functional, Mus musculus", "conditions": "route intraperitoneal"}, "P388 [3]": {"tested_on": "P388", "experiment": "Number of survivors of P388 lymphocytic leukemia cell line on day 5/ number of treated mice at a dose of 5 ip injection of 5 mg/kg on Q01Dx05 treatment schedule; 10/10", "format": "functional, Mus musculus", "conditions": "route intraperitoneal"}, "Sarcoma-180 [4]": {"tested_on": "Sarcoma-180", "experiment": "Number of survivors of sarcoma 180 cell line on day 5/ number of treated mice at a dose of 1 ip injection of 10 mg/kg on Q01Dx01 treatment schedule; 10/10", "format": "functional, Mus musculus", "conditions": "route intraperitoneal"}, "Sarcoma-180 [5]": {"tested_on": "Sarcoma-180", "experiment": "MST of treated animal over control when administered at a dose of 20 mg/kg intraperitoneally on Q01Dx01 treatment schedule in sarcoma 180 cell lines", "format": "functional, Mus musculus", "conditions": "route intraperitoneal", "method_in_brief": "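Sarcoma 180: Swiss mice inoculated ip with 10^6 cells on day 0, with single ip injection of drug in 0.15 M NaCl saline. Median survival time was recorded in days, with toxicity taken as survivors on day 5. T/C% = treated MST/control MST × 100; >125% is considered significant.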"}, "P388 [6]": {"tested_on": "P388", "experiment": "Median survival time of P388 lymphocytic leukemia cell line after a dose of 10 mg/kg administered intraperitoneally on Q01Dx01 treatment schedule", "format": "functional, Mus musculus", "conditions": "route intraperitoneal", "method_in_brief": "(§2)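 P388 leukaemia: DBA/2 mice inoculated with 10^6 cells on day 0; treatment began day 1 at the stated route and schedule. Drug was dissolved in 0.15 M NaCl saline. The read-out was median survival time (MST, days), with toxicity taken as survivors on day 5. T/C% = treated MST/control MST × 100; ≥125% is considered significant.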"}, "B16 [7]": {"tested_on": "B16", "experiment": "MST of treated animal over control when administered at a dose of 10 mg/kg intraperitoneally on Q01Dx01 treatment schedule in B16 melanocarcinoma cell lines", "format": "functional, Mus musculus", "conditions": "route intraperitoneal", "method_in_brief": "(§3)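 B16 melanocarcinoma: C57Bl/6 mice implanted sc with cell suspension on day 0; single ip dose in 0.15 M NaCl saline given on day 1. Median survival time was recorded in days, with toxicity taken as survivors on day 5. T/C% = treated MST/control MST × 100; >125% is considered significant.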"}, "B16 [8]": {"tested_on": "B16", "experiment": "Number of survivors of B16 melanocarcinoma cell line on day 5/ number of treated mice at a dose of 1 ip injection of 10 mg/kg on Q01Dx01 treatment schedule; 10/10", "format": "functional, Mus musculus", "conditions": "route intraperitoneal"}, "Salmonella typhimurium [9]": {"tested_on": "Salmonella typhimurium", "experiment": "Mutagenesis test was performed at 0.3 uM concentration in Salmonella Typhimurium TA 98", "format": "functional, Salmonella enterica subsp. enterica serovar Typhimurium", "method_in_brief": "(§4)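 Salmonella typhimurium his auxotrophs TA98 and TA100 were tested by liquid suspension without metabolic activation. Overnight Oxoid nutrient broth cultures were subcultured, grown 2 h, then exposed to drug for 5 h. Cells were washed, resuspended to A650 2.50, and plated in top agar (0.6% agar, 0.6% NaCl). His+ revertants per plate were counted after 48 h at 37 °C; values are means of three assays.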"}, "P388 [10]": {"tested_on": "P388", "experiment": "Number of survivors of P388 lymphocytic leukemia cell line on day 5/ number of treated mice at a dose of 9 ip injection of 5 mg/kg on Q01Dx09 treatment schedule; 10/10", "format": "functional, Mus musculus", "conditions": "route intraperitoneal"}, "B16 [11]": {"tested_on": "B16", "experiment": "Median survival time of […] melanocarcinoma cell line after a dose of 5 mg/kg administered intraperitoneally on Q01Dx01 treatment schedule", "format": "functional, Mus musculus", "conditions": "route intraperitoneal", "method_in_brief": "as §3"}, "P388 [12]": {"tested_on": "P388", "experiment": "Number of survivors of P388 lymphocytic leukemia cell line on day 5/ number of treated mice at a dose of 1 i.v. injection of 15 mg/kg on Q01Dx01 treatment schedule; 10/10", "format": "functional, Mus musculus", "conditions": "route intravenous"}, "P388 [13]": {"tested_on": "P388", "experiment": "MST of treated animal over control when administered at a dose of 15 mg/kg perorally on Q01Dx07 treatment schedule", "format": "functional, Mus musculus", "conditions": "route oral", "method_in_brief": "as §2"}, "B16 [14]": {"tested_on": "B16", "experiment": "Number of survivors of B16 melanocarcinoma cell line on day 5/ number of treated mice at a dose of 1 ip injection of 2.5 mg/kg on Q01Dx01 treatment schedule; 10/10", "format": "functional, Mus musculus", "conditions": "route intraperitoneal"}, "L1210 [15]": {"tested_on": "L1210", "experiment": "Median survival time of L1210 cell line after a dose of 5 mg/kg administered intraperitoneally on Q01Dx05 treatment schedule", "format": "functional, Mus musculus", "conditions": "route intraperitoneal", "method_in_brief": "as §1"}, "Salmonella typhimurium [16]": {"tested_on": "Salmonella typhimurium", "experiment": "Mutagenesis test was performed at 4 uM concentration in Salmonella Typhimurium TA 100", "format": "functional, Salmonella enterica subsp. enterica serovar Typhimurium", "method_in_brief": "as §4"}, "L1210 [17]": {"tested_on": "L1210", "experiment": "Median survival time of L1210 cell line after a dose of 5 mg/kg administered intraperitoneally on Q01Dx09 treatment schedule", "format": "functional, Mus musculus", "conditions": "route intraperitoneal", "method_in_brief": "as §1"}, "P388 [18]": {"tested_on": "P388", "experiment": "Median survival time of P388 lymphocytic leukemia cell line after a dose of 20 mg/kg administered intraperitoneally on Q01Dx01 treatment schedule", "format": "functional, Mus musculus", "conditions": "route intraperitoneal", "method_in_brief": "as §2"}, "L1210 [19]": {"tested_on": "L1210", "experiment": "Median survival time of L1210 cell line after a dose of 10 mg/kg administered intraperitoneally on Q01Dx01 treatment schedule", "format": "functional, Mus musculus", "conditions": "route intraperitoneal", "method_in_brief": "as §1"}, "L1210 [20]": {"tested_on": "L1210", "experiment": "Number of survivors of L1210 cell line on day 5/ number of treated mice at a dose of 2ip injection of 10 mg/kg on Q01Dx02 treatment schedule; 10/10", "format": "functional, Mus musculus"}, "Sarcoma-180 [21]": {"tested_on": "Sarcoma-180", "experiment": "Number of survivors of sarcoma 180 cell line on day 5/ number of treated mice at a dose of 1 ip injection of 20 mg/kg on Q01Dx01 treatment schedule; 10/10", "format": "functional, Mus musculus", "conditions": "route intraperitoneal"}, "L1210 [22]": {"tested_on": "L1210", "experiment": "MST of treated animal over control when administered at a dose of 2.5 mg/kg intraperitoneally on Q01Dx09 treatment schedule in L1210 cell lines", "format": "functional, Mus musculus", "conditions": "route intraperitoneal", "method_in_brief": "as §1"}, "Salmonella typhimurium [23]": {"tested_on": "Salmonella typhimurium", "experiment": "Mutagenesis test was performed at 40 uM concentration in Salmonella Typhimurium TA 98", "format": "functional, Salmonella enterica subsp. enterica serovar Typhimurium", "method_in_brief": "as §4"}, "P388 [24]": {"tested_on": "P388", "experiment": "Number of survivors of P388 lymphocytic leukemia cell line on day 5/ number of treated mice at a dose of 7po injection of 15 mg/kg on Q01Dx07 treatment schedule; 10/10", "format": "functional, Mus musculus"}, "P388 [25]": {"tested_on": "P388", "experiment": "Median survival time of P388 lymphocytic leukemia cell line after a dose of 10 mg/kg administered intraperitoneally on Q04Dx03 treatment schedule", "format": "functional, Mus musculus", "conditions": "route intraperitoneal", "method_in_brief": "as §2"}, "P388 [26]": {"tested_on": "P388", "experiment": "Number of survivors of P388 lymphocytic leukemia cell line on day 5/ number of treated mice at a dose of 7po injection of 20 mg/kg on Q01Dx07 treatment schedule; 10/10", "format": "functional, Mus musculus"}, "P388 [27]": {"tested_on": "P388", "experiment": "Median survival time of P388 lymphocytic leukemia cell line after a dose of 15 mg/kg administered perorally on Q01Dx07 treatment schedule", "format": "functional, Mus musculus", "conditions": "route oral", "method_in_brief": "as §2"}, "L1210 [28]": {"tested_on": "L1210", "experiment": "MST of treated animal over control when administered at a dose of 10 mg/kg intraperitoneally on Q01Dx05 treatment schedule in L1210 cell lines", "format": "functional, Mus musculus", "conditions": "route intraperitoneal", "method_in_brief": "as §1"}, "Salmonella typhimurium [29]": {"tested_on": "Salmonella typhimurium", "experiment": "Mutagenesis test was performed at 40 uM concentration in Salmonella Typhimurium TA 100", "format": "functional, Salmonella enterica subsp. enterica serovar Typhimurium", "method_in_brief": "as §4"}, "P388 [30]": {"tested_on": "P388", "experiment": "Number of survivors of P388 lymphocytic leukemia cell line on day 5/ number of treated mice at a dose of 5 ip injection of 10 mg/kg on Q01Dx05 treatment schedule; 10/10", "format": "functional, Mus musculus", "conditions": "route intraperitoneal"}}, "data": [{"smiles": "O=C1C(N2CC2)=C(N2CC2)C(=O)c2ncncc21", "values": [{"measurement": "T/C", "setting": "L1210 [1]", "value": 114, "unit": "%"}, {"measurement": "Toxicity Survivors", "setting": "P388 [2]", "value": 10}, {"measurement": "Toxicity Survivors", "setting": "P388 [3]", "value": 10}, {"measurement": "Toxicity Survivors", "setting": "Sarcoma-180 [4]", "value": 10}, {"measurement": "T/C", "setting": "Sarcoma-180 [5]", "value": 110, "unit": "%"}, {"measurement": "MST", "setting": "P388 [6]", "value": 9.5, "unit": "days"}, {"measurement": "T/C", "setting": "B16 [7]", "value": 91, "unit": "%"}, {"measurement": "Toxicity Survivors", "setting": "B16 [8]", "value": 10}, {"measurement": "Revertants/plate", "setting": "Salmonella typhimurium [9]", "value": 84}, {"measurement": "Toxicity Survivors", "setting": "P388 [10]", "value": 10}, {"measurement": "MST", "setting": "B16 [11]", "value": 15.7, "unit": "days"}, {"measurement": "Toxicity Survivors", "setting": "P388 [12]", "value": 10}, {"measurement": "T/C", "setting": "P388 [13]", "value": 100, "unit": "%"}, {"measurement": "Toxicity Survivors", "setting": "B16 [14]", "value": 10}, {"measurement": "MST", "setting": "L1210 [15]", "value": 9.1, "unit": "days"}, {"measurement": "Revertants/plate", "setting": "Salmonella typhimurium [16]", "value": 87}, {"measurement": "MST", "setting": "L1210 [17]", "value": 9.1, "unit": "days"}, {"measurement": "MST", "setting": "P388 [18]", "value": 9.5, "unit": "days"}, {"measurement": "MST", "setting": "L1210 [19]", "value": 9.4, "unit": "days"}, {"measurement": "Toxicity Survivors", "setting": "L1210 [20]", "value": 10}, {"measurement": "Toxicity Survivors", "setting": "Sarcoma-180 [21]", "value": 10}, {"measurement": "T/C", "setting": "L1210 [22]", "value": 109, "unit": "%"}, {"measurement": "Revertants/plate", "setting": "Salmonella typhimurium [23]", "value": 334}, {"measurement": "Toxicity Survivors", "setting": "P388 [24]", "value": 10}, {"measurement": "MST", "setting": "P388 [25]", "value": 9.9, "unit": "days"}, {"measurement": "Toxicity Survivors", "setting": "P388 [26]", "value": 10}, {"measurement": "MST", "setting": "P388 [27]", "value": 7.6, "unit": "days"}, {"measurement": "T/C", "setting": "L1210 [28]", "value": 69, "unit": "%"}, {"measurement": "Revertants/plate", "setting": "Salmonella typhimurium [29]", "value": 461}, {"measurement": "Toxicity Survivors", "setting": "P388 [30]", "value": 10}]}]}
